From ChEMBL document CHEMBL3232819, “Synthesis and biological evaluation of new pyrazolone-pyridazine conjugates as anti-inflammatory and analgesic agents” (Bioorg Med Chem, 2014)

Tests used:
Mus musculus [1] = assay: Analgesic activity in Swiss Albino mouse assessed as inhibition of acetic acid-induced writhing at 25 mg/kg, po administered 30 mins before to acetic acid challenge measured for 15 mins relative to vehicle-treated control; format: functional; design: scale not given: the % may be the effect or the level left
In short: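 Male Swiss albino mice, 25–32 g, n=6/group, dosed by oral gavage (5 mL/kg) in 1% CMC; vehicle controls. Mice habituated 30 min in test cage. Writhing induced by 0.1 mL 1% acetic acid ip at 30 min post-dose. Abdominal contractions counted for 15 min from the 5th min after injection. % protection = (n−n0)/n × 100 using group mean writhes. Mean ± SEM, one-way ANOVA/Bonferroni.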

Mus musculus [2] = assay: Antiinflammatory activity in Swiss Albino mouse assessed as inhibition of carrageenan-induced paw edema at 25 mg/kg, po administered 30 mins before carrageenan challenge relative to vehicle-treated control; format: functional; design: scale not given: the % may be the effect or the level left
In short: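 Male Swiss albino mice, 25–32 g, six per group, given drug in 1% CMC orally 30 min before subplantar right hind paw injection of carrageenan (1% w/v in 0.9% saline, 0.05 mL/mouse). […] Mean ± SEM, one-way ANOVA/Bonferroni.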

Mus musculus [3] = assay: Antiinflammatory activity in Swiss Albino mouse assessed as inhibition of carrageenan-induced TNFalpha production in serum at 25 mg/kg, po administered 30 mins before carrageenan challenge after 30 mins by ELISA (reference value: 15.48 +/- 0.31 ng/ml); format: functional
Mus musculus [4] = assay: Antiinflammatory activity in Swiss Albino mouse assessed as inhibition of carrageenan-induced IL-6 production in serum at 25 mg/kg, po administered 30 mins before carrageenan challenge after 30 mins by ELISA (reference value: 23.8 +/- 2.5 ng/ml); format: functional
[5] = molecular target: T1, Prostaglandin G/H synthase 1 (Ovis aries, UniProt P05979); assay: Inhibition of ovine COX1 using arachidonic acid as substrate assessed as conversion of PGH2 to PGF2alpha after 10 mins by EIA
T1 sequence (P05979 whole entry): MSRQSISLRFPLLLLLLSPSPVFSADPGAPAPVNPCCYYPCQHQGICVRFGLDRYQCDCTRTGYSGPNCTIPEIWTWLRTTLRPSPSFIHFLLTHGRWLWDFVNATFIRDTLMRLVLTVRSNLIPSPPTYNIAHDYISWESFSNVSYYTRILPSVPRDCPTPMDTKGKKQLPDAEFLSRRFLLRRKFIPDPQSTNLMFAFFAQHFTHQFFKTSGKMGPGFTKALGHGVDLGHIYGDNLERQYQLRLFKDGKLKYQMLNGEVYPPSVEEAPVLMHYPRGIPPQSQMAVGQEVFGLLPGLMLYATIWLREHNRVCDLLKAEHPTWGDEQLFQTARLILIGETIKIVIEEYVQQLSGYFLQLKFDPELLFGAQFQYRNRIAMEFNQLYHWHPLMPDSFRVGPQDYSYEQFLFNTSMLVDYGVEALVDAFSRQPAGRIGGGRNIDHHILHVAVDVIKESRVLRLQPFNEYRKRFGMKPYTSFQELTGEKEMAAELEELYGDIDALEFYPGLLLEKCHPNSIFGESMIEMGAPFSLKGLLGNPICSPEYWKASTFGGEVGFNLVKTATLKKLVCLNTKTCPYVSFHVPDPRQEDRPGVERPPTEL
In short: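 Ovine COX-1 EIA kit: enzyme with heme and DMSO-dissolved sample in 0.1 M Tris-HCl pH 8, 5 mM EDTA, 2 mM phenol, preincubated 10 min at 37 °C; arachidonic acid added (final 100 µM), stopped after 2 min with HCl, SnCl2 reduction 5 min RT; PGF2α by EIA (18 h RT, Ellman's, 410 nm). IC50 versus untreated control incubations.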

Compound	Activity (Mus musculus [1]) [%]	Activity (Mus musculus [2]) [%]	Activity (Mus musculus [3]) [ng/mL]	Activity (Mus musculus [4]) [ng/mL]	IC50 [5] [µM]
O=C1CC(Nc2ccccc2Nc2ccc(Cl)nn2)=NN1	33.4	11.2	13.2	21.4	–
CCOc1ccc(Nc2ccccc2NC2=NNC(=O)C2)nn1	18.2	10.2	12.4	22.4	–
CN1CCN(c2ccc(Nc3ccccc3NC3=NNC(=O)C3)nn2)CC1	41.2	35.3	9.34	19.5	–
O=C1CC(Nc2ccccc2Nc2ccc(N3CCCCC3)nn2)=NN1	55.6	59.4	7.5	16.5	3.15
O=C1CC(Nc2ccccc2Nc2ccc(N3CCOCC3)nn2)=NN1	63.7	62.3	7.2	11.8	2.86
O=C1CC(Nc2ccccc2Nc2ccc(Nc3ccccc3Cl)nn2)=NN1	57.2	54.3	6.4	10.65	4.02
O=C1CC(Nc2ccccc2Nc2ccc(Nc3ccc(Cl)cc3)nn2)=NN1	68.3	35.4	7.12	9.76	4.46
O=C1CC(Nc2ccccc2Nc2ccc(Nc3ccccc3F)nn2)=NN1	36.1	11.2	11.2	17.3	–
O=C1CC(Nc2ccccc2Nc2ccc(Nc3cccc([N+](=O)[O-])c3)nn2)=NN1	13.2	5.4	13.5	18.3	–
NS(=O)(=O)c1ccc(Nc2ccc(Nc3ccccc3NC3=NNC(=O)C3)nn2)cc1	11.3	15.4	16.7	21.43	–
NC(=O)c1ccccc1Nc1ccc(Nc2ccccc2NC2=NNC(=O)C2)nn1	13.2	18.2	12.5	22.3	–
NC(=O)c1ccccc1Oc1ccc(Nc2ccccc2NC2=NNC(=O)C2)nn1	14.2	9.3	11.98	22.6	–
O=C([O-])Cc1ccccc1Nc1c(Cl)cccc1Cl.[Na+] [DICLOFENAC SODIUM]	83.3	61.5	5.01	7.6	–
